ChEMBL document CHEMBL1629643, “Naturally occurring Class A ss-lactamases from the Burkholderia cepacia complex” (Antimicrob Agents Chemother, 2009)
Converted amounts (≈) assume the structure as drawn.

Key:
Assay type in all cases: functional
Burkholderia cenocepacia [1] = test: Antimicrobial activity against Burkholderia cenocepacia 07-34 expressing beta-lactamase PenB1
Outline: (§1)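 MICs measured by broth microdilution and by Etest on clinical B. cenocepacia isolates grown for 18 h in Trypticase soy broth (30°C and 37°C). Susceptibility was read against CLSI guidelines.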

Burkholderia cenocepacia [2] = test: Antimicrobial activity against Burkholderia cenocepacia 07-34 expressing beta-lactamase PenB1 in presence of 4 ug/ml beta-lactamase inhibitor clavulanic acid
Outline: (§2)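 Cultured in Trypticase soy broth at 30°C and 37°C for 18 h. MICs by broth microdilution and Etest, read against CLSI guidelines.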

Burkholderia cenocepacia [3] = test: Antimicrobial activity against Burkholderia cenocepacia 09-54 expressing beta-lactamase PenB2; outline: as §1
Burkholderia cenocepacia [4] = test: Antimicrobial activity against Burkholderia cenocepacia 09-54 expressing beta-lactamase PenB2 in presence of 4 ug/ml beta-lactamase inhibitor clavulanic acid; outline: as §2
Burkholderia cenocepacia [5] = test: Antimicrobial activity against Burkholderia cenocepacia 212 expressing beta-lactamase PenB3; outline: as §1
Burkholderia cenocepacia [6] = test: Antimicrobial activity against Burkholderia cenocepacia 212 expressing beta-lactamase PenB3 in presence of 4 ug/ml beta-lactamase inhibitor clavulanic acid; outline: as §2
Burkholderia cenocepacia [7] = test: Antimicrobial activity against Burkholderia cenocepacia 5007902 expressing beta-lactamase PenB4; outline: as §1
Burkholderia cenocepacia [8] = test: Antimicrobial activity against Burkholderia cenocepacia 5007902 expressing beta-lactamase PenB4 in presence of 4 ug/ml beta-lactamase inhibitor clavulanic acid; outline: as §2
Escherichia coli [9] = test: Antimicrobial activity against Escherichia coli TOP10 harboring beta-lactamase PenB1
Outline: (§3)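 MICs by broth microdilution and Etest, interpreted per CLSI guidelines. Strains tested were host E. coli TOP10, and TOP10 carrying pBcSau13 (pBK-CMV vector, kanamycin-resistant) holding a Sau3AI fragment of B. cenocepacia 212 DNA that encodes PenB1.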

Escherichia coli [10] = test: Antimicrobial activity against Escherichia coli TOP10 harboring beta-lactamase PenB1 in presence of 4 ug/ml beta-lactamase inhibitor clavulanic acid
Outline: (§4)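 E. coli TOP10 host, either plain or carrying the pBK-CMV clone pBcSau13 with the B. cenocepacia 212 insert. MICs by broth microdilution and Etest, read against CLSI guidelines.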

Escherichia coli [11] = test: Antimicrobial activity against Escherichia coli TOP10; outline: as §3
Escherichia coli [12] = test: Antimicrobial activity against Escherichia coli TOP10 in presence of 4 ug/ml beta-lactamase inhibitor clavulanic acid; outline: as §4
Burkholderia cenocepacia [13] = test: Antimicrobial activity against Burkholderia cenocepacia 07-34 expressing beta-lactamase PenB in presence of 4 ug/ml beta-lactamase inhibitor Tazobactam
Outline: (§5)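 Isolates were cultured for 18 h in Trypticase soy broth (30°C and 37°C), then tested by microdilution and Etest. […] MICs were interpreted using CLSI guidelines.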

Burkholderia cenocepacia [14] = test: Antimicrobial activity against Burkholderia cenocepacia 09-54 expressing beta-lactamase PenB2 in presence of 4 ug/ml beta-lactamase inhibitor Tazobactam; outline: as §5
Burkholderia cenocepacia [15] = test: Antimicrobial activity against Burkholderia cenocepacia 212 expressing beta-lactamase PenB3 in presence of 4 ug/ml beta-lactamase inhibitor Tazobactam; outline: as §5
Burkholderia cenocepacia [16] = test: Antimicrobial activity against Burkholderia cenocepacia 5007902 expressing beta-lactamase PenB4 in presence of 4 ug/ml beta-lactamase inhibitor Tazobactam; outline: as §5
Escherichia coli [17] = test: Antimicrobial activity against Escherichia coli TOP10 harboring beta-lactamase PenB1 in presence of 4 ug/ml beta-lactamase inhibitor Tazobactam; outline: as §4
Escherichia coli [18] = test: Antimicrobial activity against Escherichia coli TOP10 in presence of 4 ug/ml beta-lactamase inhibitor Tazobactam; outline: as §4

Row | SMILES | MIC (Burkholderia cenocepacia [1]) | MIC (Burkholderia cenocepacia [2]) | MIC (Burkholderia cenocepacia [3]) | MIC (Burkholderia cenocepacia [4]) | MIC (Burkholderia cenocepacia [5]) | MIC (Burkholderia cenocepacia [6]) | MIC (Burkholderia cenocepacia [7]) | MIC (Burkholderia cenocepacia [8]) | MIC (Escherichia coli [9]) | MIC (Escherichia coli [10]) | MIC (Escherichia coli [11]) | MIC (Escherichia coli [12]) | MIC (Burkholderia cenocepacia [13]) | MIC (Burkholderia cenocepacia [14]) | MIC (Burkholderia cenocepacia [15]) | MIC (Burkholderia cenocepacia [16]) | MIC (Escherichia coli [17]) | MIC (Escherichia coli [18])
1 | CC1(C)S[C@@H]2[C@H](NC(=O)[C@H](N)c3ccc(O)cc3)C(=O)N2[C@H]1C(=O)O [AMOXICILLIN] | 512 µg/mL (≈ 1400 µM) | 512 µg/mL | 512 µg/mL (≈ 1400 µM) | 512 µg/mL | 512 µg/mL (≈ 1400 µM) | 512 µg/mL | 512 µg/mL (≈ 1400 µM) | 512 µg/mL | 512 µg/mL (≈ 1400 µM) | 16 µg/mL | 4 µg/mL (≈ 10.9 µM) | 4 µg/mL | – | – | – | – | – | –
2 | CC1(C)S[C@@H]2[C@H](NC(=O)[C@H](C(=O)O)c3ccsc3)C(=O)N2[C@H]1C(=O)O [TICARCILLIN] | 512 µg/mL (≈ 1330 µM) | – | 512 µg/mL (≈ 1330 µM) | – | 512 µg/mL (≈ 1330 µM) | – | 512 µg/mL (≈ 1330 µM) | – | 512 µg/mL (≈ 1330 µM) | – | 4 µg/mL (≈ 10.4 µM) | – | – | – | – | – | – | –
3 | C[C@H]1[C@H](NC(=O)/C(=N\OC(C)(C)C(=O)O)c2csc(N)n2)C(=O)N1S(=O)(=O)O [AZTREONAM] | 4 µg/mL (≈ 9.19 µM) | – | 512 µg/mL (≈ 1180 µM) | – | 512 µg/mL (≈ 1180 µM) | – | 16 µg/mL (≈ 36.7 µM) | – | 0.5 µg/mL (≈ 1.15 µM) | – | – | – | – | – | – | – | – | –
4 | C[C@@H](O)[C@H]1C(=O)N2C(C(=O)O)=C(SCCNC=N)C[C@H]12 [IMIPENEM ANHYDROUS] | 8 µg/mL (≈ 26.7 µM) | – | 16 µg/mL (≈ 53.4 µM) | – | 16 µg/mL (≈ 53.4 µM) | – | 8 µg/mL (≈ 26.7 µM) | – | 0.5 µg/mL (≈ 1.67 µM) | – | – | – | – | – | – | – | – | –
5 | CCN1CCN(C(=O)N[C@@H](C(=O)N[C@@H]2C(=O)N3[C@@H]2SC(C)(C)[C@@H]3C(=O)O)c2ccccc2)C(=O)C1=O [PIPERACILLIN] | 4 µg/mL (≈ 7.73 µM) | – | 512 µg/mL (≈ 989 µM) | – | 128 µg/mL (≈ 247 µM) | – | 4 µg/mL (≈ 7.73 µM) | – | 8 µg/mL (≈ 15.5 µM) | – | 2 µg/mL (≈ 3.86 µM) | – | 4 µg/mL | 256 µg/mL | 128 µg/mL | 4 µg/mL | 4 µg/mL | 2 µg/mL
